Experimental findings from ChEMBL document CHEMBL2331267 (J Med Chem, 2013) are described below.

Each structure is given as a SMILES string.

System in one data set: not listed separately
Description: Chemical stability of the compound in DMSO-d6 solution after 120 mins by LC/MS analysis. To be noted: 2 h. In kind it is physicochemical.
With `CCCCCCNC(=O)n1c(C)c(C)c(=O)[nH]c1=O`, the Stability result is recorded as “Unstable”.
In the case of `CCCCCCNC(=O)n1c(Cl)cc(=O)[nH]c1=O`, the Stability result was “Unstable”.

System in the next data set: not listed separately
As to the kind of experiment: Antiproliferative activity against human SW403 cells after 72 hrs by MTT assay. As to conditions: SW-403, 72 h; call rule not given here. The format is functional, cell-based. An outline of the steps:
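SW403 cells exposed to compounds for 72 h; viability read by MTT reduction, n=4 per drug concentration; EC50 derived from concentration–response.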
A word on the EC50: it is the concentration at which the effect is half-maximal. Lower therefore signals a more potent agent. In turn, `CCCCCCNC(=O)n1cc(-c2ccccc2)c(=O)[nH]c1=O` displayed an EC50 of 24000 nM.
`CCCCCCNC(=O)n1cc(F)c(=O)n(C)c1=O` displayed an EC50 of 22000 nM.
Take `CCCCCCCCNC(=O)n1ccc(=O)[nH]c1=O`: the EC50 is 20000 nM.

System in a further data set: not listed separately
As to the kind of experiment: Chemical stability of the compound in buffer at pH 4.5 after 30 mins by LC/MS analysis. In kind it is physicochemical. To be noted: read-out: Stability.
For `CCCCCCNC(=O)n1cc(C#N)c(=O)[nH]c1=O`, the remaining at 0.5 h was determined as 22%.

The target of the next data set is T1, Acid ceramidase (Homo sapiens, UniProt Q13510).
T1 sequence (Q13510 whole entry): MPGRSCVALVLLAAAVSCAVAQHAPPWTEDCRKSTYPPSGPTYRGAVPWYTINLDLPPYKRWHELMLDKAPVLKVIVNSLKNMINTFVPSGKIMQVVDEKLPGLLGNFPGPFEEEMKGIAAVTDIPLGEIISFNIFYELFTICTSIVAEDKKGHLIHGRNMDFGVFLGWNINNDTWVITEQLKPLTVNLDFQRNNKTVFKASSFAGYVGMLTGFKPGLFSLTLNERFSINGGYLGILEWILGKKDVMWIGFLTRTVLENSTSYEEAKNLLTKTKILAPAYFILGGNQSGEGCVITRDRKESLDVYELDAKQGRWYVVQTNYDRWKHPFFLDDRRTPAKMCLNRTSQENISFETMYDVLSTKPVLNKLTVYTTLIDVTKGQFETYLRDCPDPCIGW
Description: Inhibition of acid ceramidase (unknown origin).
Conditions: not given
Usually Ki stands for a measure of affinity in units of concentration, obtained from inhibition or displacement. Lower therefore signals tighter binding. For `CCCCCCCC/C=C\CCCCCCCC(=O)NCCO` [OLEOYLETHANOLAMIDE], affinity was put at a Ki of 500000 nM.

The next data set addresses T2, Acid ceramidase (Rattus norvegicus, UniProt Q6P7S1).
T2 sequence (Q6P7S1 whole entry): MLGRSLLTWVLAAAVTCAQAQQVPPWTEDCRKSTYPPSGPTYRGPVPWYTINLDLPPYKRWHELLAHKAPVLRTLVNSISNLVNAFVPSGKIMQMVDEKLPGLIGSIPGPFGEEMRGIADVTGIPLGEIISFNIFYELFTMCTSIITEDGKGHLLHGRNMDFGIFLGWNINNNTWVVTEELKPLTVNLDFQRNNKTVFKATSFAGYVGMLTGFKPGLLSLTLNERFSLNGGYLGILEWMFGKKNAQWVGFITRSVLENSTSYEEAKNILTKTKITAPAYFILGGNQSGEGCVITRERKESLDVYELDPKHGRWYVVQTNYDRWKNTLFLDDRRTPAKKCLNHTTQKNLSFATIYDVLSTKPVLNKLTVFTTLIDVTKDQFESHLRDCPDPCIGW
Description: Inhibition of rat recombinant acid ceramidase expressed in human HEK293 cells using N-lauroylceramide as substrate incubated for 30 mins prior to substrate addition measured after 30 mins by LC/MS analysis. As to conditions: hek293. An outline of the steps:
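Rat AC from cell lysate: sucrose/Tris homogenate, 12000g pellet, freeze–thaw in PBS, 105000g supernatant. Enzyme (50 μg protein) preincubated 30 min, 37 °C, with inhibitor (final DMSO 1%) in pH 4.5 phosphate/citrate buffer with 0.1% NP-40, 150 mM NaCl, 3 mM DTT; 100 μM N-lauroylceramide, 30 min, 37 °C; lauric acid quantified by LC/MS against heptadecanoic acid standard.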
In general, IC50 refers to the point on the concentration scale where inhibition reaches its midpoint. For `CCCCCCN(C)C(=O)n1ccc(=O)[nH]c1=O`, the IC50 result was “Not Active”.
With `CCCCCCNC(=O)n1cc(C#N)c(=O)[nH]c1=O`, the IC50 result is on record as “ND(Unstable)”.
On to `CCCCCCNC(=O)N1CCC(=O)NC1=O`, for which the IC50 entry is “Not Active”.
`CCCCCCNC(=O)n1c(C)c(C)c(=O)[nH]c1=O`: the IC50 entry is listed as “ND(Unstable)”.
In the case of `CCCCCCNC(=O)n1c(Cl)cc(=O)[nH]c1=O`, the IC50 entry is “ND(Unstable)”.

Still in this data set, the particulars now being: hek293; read-out: IC50.
As for `CCCCCCNC(=O)n1cc(C(F)(F)F)c(=O)[nH]c1=O`, the IC50 was 12 nM.
Consider `CCCCCCNC(=O)n1ccc(=O)[nH]c1=O`, for which the IC50 was found to be 426 nM.
`CCCCCCNC(=O)n1cc(F)c(=O)[nH]c1=O` [CARMOFUR]: the IC50 was determined as 29 nM.

Still in this data set, the particulars now being: read-out: IC50.
`CCCCCCNC(=O)n1cc(C)c(=O)[nH]c1=O`: the IC50 is 1460 nM.
Turning to `CCCCCCNC(=O)n1cc(CC)c(=O)[nH]c1=O`, the IC50 was 733 nM.
Same read-out and setting: then `CCCCCCNC(=O)n1cc(F)c(=O)n(C)c1=O`, with 13 nM; and `CCCCCCNC(=O)n1ccc(=O)n(C)c1=O`, with 53 nM; and `CCCCCCNC(=O)n1cc(F)c(=O)n(CC)c1=O`, with 18 nM.
Regarding `CCCCCCNC(=O)n1cc(F)c(=O)n(CC2CC2)c1=O`, the IC50 is 61 nM.
Turning to `CCCCCCNC(=O)n1cc(F)c(=O)n(C(=O)C(C)C)c1=O`, the half-inhibitory concentration (IC50) amounted to 21 nM.
As for `CCCCCCNC(=O)n1cc(F)c(=O)n(C(=O)OC)c1=O`, the IC50 was found to be 7 nM.
Still for that read-out and setting: then `CCCCCCNC(=O)n1cc(F)c(=O)n(C(=O)OCC)c1=O`, with 12 nM.
With `CCCCCCNC(=O)n1cc(F)c(=O)n(C(=O)OCC(C)C)c1=O`, the IC50 was 16 nM.
For the molecule `CCCCCCNC(=O)n1cc(F)c(=O)n(C(=O)c2ccccc2)c1=O`, the IC50 stood at 20 nM.
On the same count and under the same terms, then `CCCCNC(=O)n1ccc(=O)[nH]c1=O`, with 8500 nM.
Take `CCCCCNC(=O)n1ccc(=O)[nH]c1=O`: the IC50 is 2100 nM.
Still for that read-out and setting: the figure for `CCCCCCCNC(=O)n1ccc(=O)[nH]c1=O` is 325 nM; for `CCCCCCCCNC(=O)n1cc(F)c(=O)[nH]c1=O` it is 46 nM; for `CCCCCCCCNC(=O)n1ccc(=O)[nH]c1=O` it is 283 nM.
For `CCCCCCCCCNC(=O)n1ccc(=O)[nH]c1=O`, the half-maximal inhibitory concentration (IC50) was 464 nM.
Turning to `CCCCCCCCNC(=O)n1cc(F)c(=O)n(C(=O)OC)c1=O`, the IC50 came to 4 nM.
